Laboratory results published in ChEMBL document CHEMBL1148681, “Synthesis and evaluation of (2-phenethyl-2H-1,2,3-triazol-4-yl)(phenyl)methanones as Kv1.5 channel blockers for the treatment of atrial fibrillation” (Bioorg Med Chem Lett, 2006).
Active and inactive are the calls of the source. The calls are words filed in the database; no cut-off is given here.

Experiments:
[1] = biological target: T1, Potassium voltage-gated channel subfamily A member 5 (Homo sapiens, UniProt P22460); experiment: Blockade of Kv1.5 channel expressed in LTK cells at 1 uM by patch clamp method; type: functional, cell-based
T1 sequence (P22460 whole entry): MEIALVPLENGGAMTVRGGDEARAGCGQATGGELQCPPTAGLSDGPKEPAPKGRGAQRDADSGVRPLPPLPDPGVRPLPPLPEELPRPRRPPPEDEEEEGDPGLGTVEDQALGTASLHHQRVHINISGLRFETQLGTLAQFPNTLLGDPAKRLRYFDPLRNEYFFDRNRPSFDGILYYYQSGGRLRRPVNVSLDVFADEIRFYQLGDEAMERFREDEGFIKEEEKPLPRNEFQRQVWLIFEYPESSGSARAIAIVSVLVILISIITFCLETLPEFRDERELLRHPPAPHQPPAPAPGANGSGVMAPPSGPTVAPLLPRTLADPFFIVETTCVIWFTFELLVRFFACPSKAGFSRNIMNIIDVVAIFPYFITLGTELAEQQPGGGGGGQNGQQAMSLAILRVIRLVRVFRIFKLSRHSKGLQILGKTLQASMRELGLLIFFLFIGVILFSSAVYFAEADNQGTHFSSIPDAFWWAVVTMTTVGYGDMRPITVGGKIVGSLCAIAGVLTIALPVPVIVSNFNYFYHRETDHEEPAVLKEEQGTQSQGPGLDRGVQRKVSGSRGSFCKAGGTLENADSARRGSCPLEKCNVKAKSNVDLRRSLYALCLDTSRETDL
In short: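 Whole-cell patch clamp on Ltk- cells overexpressing Kv1.5, cultured 24–72 h and induced with dexamethasone for 24 h. Pipette solution was KCl/K2ATP/K4BAPTA/MgCl2/Hepes at pH 7.2; bath was NaCl/KCl/CaCl2/MgCl2/Hepes/glucose at pH 7.4. Cells were held at −70 mV and stepped to +60 mV for 1 s at 0.2 Hz. Current at pulse end was compared to control at 1 uM inhibitor.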

[2] = biological target: T1, Potassium voltage-gated channel subfamily A member 5; experiment: Blockade of Kv1.5 channel expressed in LTK cells by patch clamp method; type: functional, cell-based
In short: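 Dexamethasone-induced (24 h) Ltk- cells expressing Kv1.5 were recorded by series-resistance-compensated whole-cell patch clamp, with 1 s steps from −70 to +60 mV at 0.2 Hz (pH 7.2 pipette, pH 7.4 bath). After control currents stabilized, inhibitor was perfused at rising concentrations, each to maximal block. IC50 was obtained by nonlinear regression.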

[3] = biological target: Voltage-gated inwardly rectifying potassium channel KCNH2 (Homo sapiens, UniProt Q12809); experiment: Inhibition of hERG; type: toxicity
Voltage-gated inwardly rectifying potassium channel KCNH2, sequence (Q12809 whole entry): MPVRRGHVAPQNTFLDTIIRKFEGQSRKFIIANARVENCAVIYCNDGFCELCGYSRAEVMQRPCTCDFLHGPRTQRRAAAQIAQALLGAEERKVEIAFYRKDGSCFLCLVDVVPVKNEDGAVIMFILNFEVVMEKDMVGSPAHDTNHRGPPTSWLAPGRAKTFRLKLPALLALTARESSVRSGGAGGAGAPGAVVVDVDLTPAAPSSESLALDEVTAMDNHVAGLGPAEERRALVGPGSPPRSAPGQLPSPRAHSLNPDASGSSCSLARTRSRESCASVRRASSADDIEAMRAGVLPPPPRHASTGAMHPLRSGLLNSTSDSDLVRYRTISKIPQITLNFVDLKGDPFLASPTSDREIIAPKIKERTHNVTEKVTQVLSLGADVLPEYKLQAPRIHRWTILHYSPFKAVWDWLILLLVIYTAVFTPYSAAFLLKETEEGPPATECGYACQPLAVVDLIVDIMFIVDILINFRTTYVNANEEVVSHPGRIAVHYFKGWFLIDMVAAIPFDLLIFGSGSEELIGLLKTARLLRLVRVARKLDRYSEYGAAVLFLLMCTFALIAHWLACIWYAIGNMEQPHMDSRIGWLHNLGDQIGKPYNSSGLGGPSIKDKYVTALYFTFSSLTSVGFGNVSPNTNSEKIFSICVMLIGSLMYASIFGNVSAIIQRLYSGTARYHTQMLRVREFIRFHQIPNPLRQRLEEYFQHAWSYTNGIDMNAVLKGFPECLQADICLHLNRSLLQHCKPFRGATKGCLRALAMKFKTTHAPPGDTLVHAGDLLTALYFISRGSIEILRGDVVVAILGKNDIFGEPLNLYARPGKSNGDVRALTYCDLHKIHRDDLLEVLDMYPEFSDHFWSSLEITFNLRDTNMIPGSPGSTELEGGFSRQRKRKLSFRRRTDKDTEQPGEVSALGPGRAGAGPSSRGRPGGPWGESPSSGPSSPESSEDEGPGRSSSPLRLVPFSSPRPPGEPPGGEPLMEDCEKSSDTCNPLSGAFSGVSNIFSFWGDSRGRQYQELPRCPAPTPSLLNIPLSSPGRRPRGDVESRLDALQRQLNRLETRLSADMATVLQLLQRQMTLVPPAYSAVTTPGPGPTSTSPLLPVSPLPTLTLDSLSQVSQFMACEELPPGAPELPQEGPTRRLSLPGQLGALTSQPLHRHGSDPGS

[4] = biological target: Potassium voltage-gated channel subfamily A member 3 (Homo sapiens) (UniProt P22001); experiment: Inhibition of Kv1.3 channel
Potassium voltage-gated channel subfamily A member 3 (Homo sapiens), sequence (P22001 whole entry): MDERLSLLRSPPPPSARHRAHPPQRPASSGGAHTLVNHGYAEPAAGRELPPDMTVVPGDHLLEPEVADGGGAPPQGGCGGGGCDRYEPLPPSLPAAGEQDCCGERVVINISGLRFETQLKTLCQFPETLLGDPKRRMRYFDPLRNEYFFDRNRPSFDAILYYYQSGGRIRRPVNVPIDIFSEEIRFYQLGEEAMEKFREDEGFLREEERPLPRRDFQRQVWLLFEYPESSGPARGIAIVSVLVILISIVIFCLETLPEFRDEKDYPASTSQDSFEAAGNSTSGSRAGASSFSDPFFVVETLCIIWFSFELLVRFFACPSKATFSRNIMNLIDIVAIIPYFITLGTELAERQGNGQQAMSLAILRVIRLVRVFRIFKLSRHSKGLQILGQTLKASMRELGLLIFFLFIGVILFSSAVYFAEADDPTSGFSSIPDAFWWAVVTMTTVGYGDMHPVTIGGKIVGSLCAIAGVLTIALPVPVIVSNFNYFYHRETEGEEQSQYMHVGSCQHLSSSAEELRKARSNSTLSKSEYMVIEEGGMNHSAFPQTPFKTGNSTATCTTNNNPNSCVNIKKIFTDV

[5] = biological target: Voltage-gated L-type calcium channel (Homo sapiens, UniProt Q13936+Q13698+Q01668+O60840); experiment: Inhibition of L type calcium channel; type: protein assay
Sus scrofa [6] = experiment: Increase in atrial effective refractory period in pig at 30 mg/kg after 15 mins; type: functional, Cardiac atrium
Sus scrofa [7] = experiment: Effect on ventricular effective refractory period in pig at 30 mg/kg after 15 mins; type: functional, organism-based; design: dose 30 mg/kg; conditions: Cardiac ventricle

## COc1ccc(CCn2ncc(C(=O)c3ccc(N(C)C)cc3)n2)cc1
[1]
  Activity: 99%

## COc1ccc(CCn2ncc(C(=O)c3ccc(N(C)C)cc3OC)n2)cc1
[1]
  Activity: 0%

## COc1ccc(CCn2cc(C(=O)c3ccc(C)c(C)c3)nn2)cc1
[2]
  Activity: inactive

## COc1ccc(CCn2ncc(C(=O)c3ccccc3Cl)n2)cc1
[1]
  Activity: 22%

## COc1ccc(CCN2C(=O)CSC2c2ccc(C)c(C)c2)cc1 (configuration not stated)
[2]
  IC50: 137 nM

## COc1ccc(CCn2ncc(C(=O)c3ccc(C)c(C)c3)n2)cc1
[2]
  IC50: 294 nM
[1]
  Activity: 90%
[3]
  Activity: > 50 µM
[4]
  Activity: 10.1 µM
[5]
  Activity: 26 µM
Sus scrofa [6]
  Activity: 12%
Sus scrofa [7]
  Activity: inactive

## CCc1ccc(C(=O)c2cnn(CCc3ccc(OC)cc3)n2)cc1
[1]
  Activity: 86%

## COc1ccc(CCn2ncc(C(=O)c3ccc(Cl)c(Cl)c3)n2)cc1
[1]
  Activity: 88%

## COc1ccc(CCn2ncc(C(=O)c3ccc(OC)cc3)n2)cc1
[1]
  Activity: 84%

## COc1ccc(CCn2ncc(C(=O)c3ccc(Cl)cc3)n2)cc1
[1]
  Activity: 85%

## COc1ccc(CCn2ncc(C(=O)c3ccc(C(C)C)cc3)n2)cc1
[1]
  Activity: 97%
